ChEMBL document CHEMBL3992509, “Discovery of a Highly Potent, Selective, and Metabolically Stable Inhibitor of Receptor-Interacting Protein 1 (RIP1) for the Treatment of Systemic Inflammatory Response Syndrome” (J Med Chem, 2017)
The source made the active and inactive calls. The rule behind the calls is not given here.

What was measured:
Brain = assay: Drug uptake in C57BL/6J mouse brain at 20 mg/kg, iv after 2 hrs by LC-MS/MS analysis; format: ADME, organism-based; conditions: in vivo
[1] = Half life in mouse liver microsomes in presence of NADPH by LC-MS/MS analysis; format: ADME, microsome
[2] = Intrinsic clearance in mouse liver microsomes assessed per mg protein in presence of NADPH by LC-MS/MS analysis; format: ADME, microsome; conditions: read-out: CLH
[3] = target: T1, Receptor-interacting serine/threonine-protein kinase 1 (Homo sapiens) (UniProt Q13546); assay: Inhibition of TNFalpha/z-VAD-FMK-induced RIP1 phosphorylation in human HT-29 cells by Western blot method; format: cell-based
T1 sequence (whole entry): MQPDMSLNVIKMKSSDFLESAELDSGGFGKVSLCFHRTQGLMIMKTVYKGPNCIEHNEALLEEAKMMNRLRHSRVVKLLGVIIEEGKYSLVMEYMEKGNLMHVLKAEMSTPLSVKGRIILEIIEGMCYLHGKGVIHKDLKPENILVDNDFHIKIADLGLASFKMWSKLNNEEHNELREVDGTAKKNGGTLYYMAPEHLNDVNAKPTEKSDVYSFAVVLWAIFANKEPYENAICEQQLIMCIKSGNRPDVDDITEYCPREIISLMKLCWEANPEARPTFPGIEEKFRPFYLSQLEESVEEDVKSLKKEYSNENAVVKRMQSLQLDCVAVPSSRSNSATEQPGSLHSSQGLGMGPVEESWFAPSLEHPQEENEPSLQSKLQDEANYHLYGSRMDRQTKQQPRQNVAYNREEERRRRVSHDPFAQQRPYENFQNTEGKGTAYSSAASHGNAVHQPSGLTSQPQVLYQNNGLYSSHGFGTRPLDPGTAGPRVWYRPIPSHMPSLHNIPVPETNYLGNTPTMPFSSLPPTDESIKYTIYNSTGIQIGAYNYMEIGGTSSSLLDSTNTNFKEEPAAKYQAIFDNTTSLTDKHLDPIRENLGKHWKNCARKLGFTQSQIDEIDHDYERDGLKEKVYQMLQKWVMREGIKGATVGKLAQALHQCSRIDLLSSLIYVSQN

[4] = target: Indoleamine 2,3-dioxygenase 1 (Homo sapiens, UniProt P14902); assay: Inhibition of recombinant human IDO expressed in Escherichia coli assessed as reduction in kynurenine production at 200 uM using L-tryptophan as substrate after 3 hrs by methylene blue dye based assay
Method in brief: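 Reaction mix: 50 mM MES pH 6.5, 20 mM ascorbate, 2250 U/mL catalase, 10 μM methylene blue, 200 μM L-Trp, 100 nM recombinant IDO, 200 μM compound or DMSO. Incubated 37 °C for 3 h; kynurenine colour read at 321 nm.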

Mus musculus [5] = assay: Protection against TNFalpha-induced mortality in ip dosed C57BL/6J mouse assessed as increase in survival rate administered as single dose 17 mins before TNFalpha injection measured every 30 mins up to 60 hrs post TNFalpha injection; format: functional, organism-based
Method in brief: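 C57BL/6 mice, 6-8 weeks, ~20 g, randomized (n = 6~10). Given 5.5 μg mTNFα (~0.25 mg/kg) IV in endotoxin-free PBS, 0.2 mL. Compound IP 17 min before TNFα: either once at 6 mg/kg or […], 1, 3 mg/kg then every 12 h; vehicle controls. Survival checked every 30 min to 60 h.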

Mus musculus [6] = assay: (§1) Protection against TNFalpha-induced spleen damage in C57BL/6J mouse assessed as reduction in immune cell infiltration at 0.3 to 3 mg/kg, ip pretreated for 17 mins followed by TNFalpha injection and subsequent compound treatment once in every 12 hrs measured 24 hrs post TNFalpha injection by hematoxylin and eosin staining based assay; format: functional, organism-based
Method in brief: (§2)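 Mice given mTNFα IV; compound 0.3, 1, 3 mg/kg IP 17 min before and every 12 h. Killed 24 h post-TNFα. Organs fixed 24 h in 10% neutral buffered formalin, paraffin-embedded, 5-μm sections, H&E stained; ×200, at least three mice each.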

Mus musculus [7] = assay: Protection against TNFalpha-induced multiorgan damage in C57BL/6J mouse assessed as serum creatinine level at 0.3 to 3 mg/kg, ip pretreated for 17 mins followed by TNFalpha injection and subsequent compound treatment once in every 12 hrs measured 24 hrs post TNFalpha injection; format: functional, organism-based
Method in brief: (§3)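 C57BL/6 mice given 4 μg mTNFα (~0.18 mg/kg) IV. Compound 0.3, 1, 3 mg/kg IP 17 min before and then every 12 h; vehicle controls. Blood taken 12 h and 24 h after TNFα. Assays: IL-6 and IL-1β; serum LDH, CK, AST, creatinine, BUN, amylase.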

Mus musculus [8] = assay: Protection against TNFalpha-induced multiorgan damage in C57BL/6J mouse assessed as blood urea nitrogen level at 0.3 to 3 mg/kg, ip pretreated for 17 mins followed by TNFalpha injection and subsequent compound treatment once in every 12 hrs measured 24 hrs post TNFalpha injection; format: functional, organism-based; method in brief: as §3
Mus musculus [9] = assay: as §1, with “macrophages” for “immune cell”; format: functional, organism-based; method in brief: as §2
Mus musculus [10] = assay: as §1, with “thymus” for “spleen”; format: functional, organism-based; method in brief: as §2
Cytochrome P450 1A2 = target: T2, Cytochrome P450 1A2 (Homo sapiens, UniProt P05177); assay: Inhibition of CYP1A2 (unknown origin); format: ADME
T2 sequence (P05177 whole entry): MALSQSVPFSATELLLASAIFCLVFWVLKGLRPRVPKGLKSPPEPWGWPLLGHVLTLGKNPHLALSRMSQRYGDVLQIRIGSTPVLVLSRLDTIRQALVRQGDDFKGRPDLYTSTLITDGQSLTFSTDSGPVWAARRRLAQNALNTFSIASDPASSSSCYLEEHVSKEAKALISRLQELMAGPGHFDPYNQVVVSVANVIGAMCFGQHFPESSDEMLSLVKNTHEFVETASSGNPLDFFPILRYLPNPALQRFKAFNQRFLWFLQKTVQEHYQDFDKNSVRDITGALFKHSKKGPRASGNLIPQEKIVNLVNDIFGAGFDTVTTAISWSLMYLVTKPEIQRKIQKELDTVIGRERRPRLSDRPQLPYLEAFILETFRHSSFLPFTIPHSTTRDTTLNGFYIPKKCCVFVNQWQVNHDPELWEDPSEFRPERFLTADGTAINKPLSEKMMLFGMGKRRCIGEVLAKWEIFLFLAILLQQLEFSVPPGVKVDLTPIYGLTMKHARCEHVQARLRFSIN

Cytochrome P450 2C19 = Cytochrome P450 2C19 (Homo sapiens, UniProt P33261); assay: Inhibition of CYP2C19 (unknown origin); format: ADME
Cytochrome P450 2C9 = Cytochrome P450 2C9 (Homo sapiens, UniProt P11712); assay: Inhibition of CYP2C9 (unknown origin); format: ADME
[11] = Efflux ratio of apparent permeability in MDCK cells harboring MDR1; format: ADME, cell-based, Canis lupus familiaris; conditions: dog
[12] = target: Receptor-interacting serine/threonine-protein kinase 3 (Homo sapiens) (UniProt Q9Y572); assay: Inhibition of full length recombinant human N-terminal GST-tagged RIP3 expressed in baculovirus infected sf9 cells at 10 uM using MBP as substrate preincubated for 15 mins followed by MBP/ATP mixture addition measured after 90 mins by ADP-Glo kinase assay
Receptor-interacting serine/threonine-protein kinase 3 (Homo sapiens), sequence (Q9Y572 whole entry, looked up): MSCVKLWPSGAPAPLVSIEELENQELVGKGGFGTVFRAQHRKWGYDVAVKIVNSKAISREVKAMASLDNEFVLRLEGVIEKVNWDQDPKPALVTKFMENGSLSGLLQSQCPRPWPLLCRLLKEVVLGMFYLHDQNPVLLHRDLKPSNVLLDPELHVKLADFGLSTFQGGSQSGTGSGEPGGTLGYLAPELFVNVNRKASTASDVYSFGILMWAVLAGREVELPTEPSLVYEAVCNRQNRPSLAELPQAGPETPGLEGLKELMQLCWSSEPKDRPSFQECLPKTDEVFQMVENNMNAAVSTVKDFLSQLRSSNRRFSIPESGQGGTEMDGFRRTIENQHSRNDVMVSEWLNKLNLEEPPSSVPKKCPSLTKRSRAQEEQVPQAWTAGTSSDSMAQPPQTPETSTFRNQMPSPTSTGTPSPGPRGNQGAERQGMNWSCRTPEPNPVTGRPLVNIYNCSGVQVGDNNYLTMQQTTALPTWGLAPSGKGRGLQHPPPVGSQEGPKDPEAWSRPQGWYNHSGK

Cytochrome P450 2C19, sequence (P33261 whole entry): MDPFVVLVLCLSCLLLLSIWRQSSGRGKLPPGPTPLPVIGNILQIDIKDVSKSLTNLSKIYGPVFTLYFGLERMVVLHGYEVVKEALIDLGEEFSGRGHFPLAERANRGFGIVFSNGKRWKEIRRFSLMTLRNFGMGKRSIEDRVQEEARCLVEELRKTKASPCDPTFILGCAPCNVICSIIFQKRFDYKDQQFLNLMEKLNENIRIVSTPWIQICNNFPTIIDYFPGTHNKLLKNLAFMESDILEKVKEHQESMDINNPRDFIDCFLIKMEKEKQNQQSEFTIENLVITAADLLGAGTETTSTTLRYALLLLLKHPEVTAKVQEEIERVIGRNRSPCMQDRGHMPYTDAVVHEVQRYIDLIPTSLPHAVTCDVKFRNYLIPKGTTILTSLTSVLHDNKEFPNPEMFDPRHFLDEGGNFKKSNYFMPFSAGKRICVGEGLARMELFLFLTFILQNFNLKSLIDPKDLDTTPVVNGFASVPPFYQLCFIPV
Cytochrome P450 2C9, sequence (P11712 whole entry): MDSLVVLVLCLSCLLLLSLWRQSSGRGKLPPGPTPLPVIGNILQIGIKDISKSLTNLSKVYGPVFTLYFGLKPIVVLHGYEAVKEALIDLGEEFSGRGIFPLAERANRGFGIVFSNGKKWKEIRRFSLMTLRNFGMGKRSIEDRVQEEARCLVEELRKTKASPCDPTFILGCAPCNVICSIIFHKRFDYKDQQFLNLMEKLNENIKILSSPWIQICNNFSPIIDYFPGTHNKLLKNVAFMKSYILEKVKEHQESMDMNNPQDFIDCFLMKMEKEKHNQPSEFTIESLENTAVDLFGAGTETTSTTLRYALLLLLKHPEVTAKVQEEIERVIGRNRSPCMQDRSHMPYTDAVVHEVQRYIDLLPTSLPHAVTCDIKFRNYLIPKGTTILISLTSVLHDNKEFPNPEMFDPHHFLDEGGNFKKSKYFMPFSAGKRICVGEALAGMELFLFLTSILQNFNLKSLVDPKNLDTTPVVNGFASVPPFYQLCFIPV
Indoleamine 2,3-dioxygenase 1, sequence (P14902 whole entry): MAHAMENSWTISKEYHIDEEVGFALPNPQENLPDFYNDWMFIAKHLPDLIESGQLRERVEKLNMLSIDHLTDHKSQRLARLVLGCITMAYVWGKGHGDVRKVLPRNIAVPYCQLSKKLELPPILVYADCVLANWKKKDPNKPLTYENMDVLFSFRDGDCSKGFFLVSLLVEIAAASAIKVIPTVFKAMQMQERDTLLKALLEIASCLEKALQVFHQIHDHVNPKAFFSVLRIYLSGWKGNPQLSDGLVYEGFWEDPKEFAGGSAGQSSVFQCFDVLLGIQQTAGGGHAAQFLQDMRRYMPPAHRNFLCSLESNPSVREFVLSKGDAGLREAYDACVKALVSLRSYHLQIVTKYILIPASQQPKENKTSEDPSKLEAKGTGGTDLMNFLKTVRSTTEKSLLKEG

With `CCC(C)(C)C(=O)N(O)Cc1ccccc1` the Drug uptake (Brain) was “Active”, the half-life [1] was 35.5 min and the microsomal CLint [2] was 19.5 µL/min/mg. The inhibition [3] was “Active”, the “inhibition (INH)” value [4] was “Not Active” and the Activity (Mus musculus [5]) was “Dose-dependent effect”. For the same molecule, the Activity (Mus musculus [6]) was “Active”, the Activity (Mus musculus [7]) was “Active” and the Activity (Mus musculus [8]) was “Active”. The Activity (Mus musculus [9]) was “Active”, the Activity (Mus musculus [10]) was “Active” and the IC50 (Cytochrome P450 1A2) was greater than 50 µM. For the same molecule, the IC50 (Cytochrome P450 2C19) was greater than 50 µM, the IC50 (Cytochrome P450 2C9) was greater than 50 µM and the efflux ratio [11] was 0.87. For the same molecule, the inhibition [12] was “inactive”.
